These results are taken from PubChem BioAssay.

Assay [1] in a line: inhibitors of TNFa-induced NFkB p65 translocation, primary screen, imaging, HUVEC, MLSMR starter and 10KST1 sets (AID 438;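 active = inhibition above 20% together with a positive visual image hit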;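 also: compound added about 3h40 before a 20 min TNFalpha stimulation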;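 as to inhibition: signal is the nuclear over cytoplasmic p65 intensity ratio per well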). To be noted: HUVEC TNFa-induced p65 nuclear translocation; cell count: measured here: nuclei count (cytotoxicity indicator), at 2.08 µM; inhibition: at 2 µM, stronger effect = higher value, 0% TNFa-plus-vehicle, 100% no-TNFa wells.
A short description of assay [2]: inhibitors of E-selectin induction by TNFa, primary screen, imaging, HUVEC, immunofluorescence, MLSMR starter and 10KST1 sets (AID 487).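 As to inhibition: signal is fraction of cell area covered by stained E-selectin grains.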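 As to nuclei count: 100% = median nuclei count of all wells on the same plate.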 To be noted: HUVEC TNFalpha-induced E-selectin immunofluorescence imaging, at 2 µM; inhibition: stronger effect = higher value; nuclei count: measured here: cell number, toxicity.
Assay [3] in a line: DUSP6 inhibitors restoring Erk phosphorylation by chemical complementation, primary imaging in DUSP6-transfected HeLa (AID 609;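 active = compounds giving at least 50% inhibition in the cell-based MKP-3 phosphatase rescue imaging test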;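 as to inhibition: phospho-Erk level distribution per well compared with pooled transfected vehicle control wells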). To be noted: HeLa MKP-3 transfected, phospho-Erk imaging KS statistic, at 10 µM, cells stimulated with TPA for 15 min.
In assay [4] the target is Dual specificity protein phosphatase 6 (Homo sapiens) (UniProt Q16828). The assay is described as above. To be noted: HeLa MKP-3 transfected, phospho-Erk imaging KS statistic; at 10 µM; stronger effect = higher value; cells stimulated with TPA for 15 min.
The target in assay [5] is Voltage-gated potassium channel subunit beta-2 (Rattus norvegicus) (UniProt P62483). The experiment in a line: KvBeta enzyme negative modulators, primary screen, biochemical, NADPH fluorescence (AID 622;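 active = fluorescence slope higher than the sample average by over 3 SD, cut at about -0.22 in these data, passing the limit was not always enough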;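 also: slope of raw intensity against log time taken from 70 to 1610 s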). As to conditions: recombinant KvBeta, 4-cyanobenzaldehyde reduction, at 10 µM, stronger effect = higher value.
The target is the same in assay [6]. The experiment in a line: KvBeta positive modulators, primary screen, biochemical, NADPH fluorescence (AID 623;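 active = NADPH fluorescence slope more negative than the mean of all samples by about 3 SD, 99.7% confidence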;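 also: fluorescence intensity change per second fitted from 20 to 320 s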). As to conditions: Recombinant KvBeta, NADPH fluorescence decrease slope, 10 min; at 10 µM; stronger effect = lower value.
The target in assay [7] is Muscarinic acetylcholine receptor M4 (Homo sapiens) (UniProt P08173). In words: compounds altering M4/GIRK thallium flux, either direction, primary screen, M4 allosteric agonist project, cell-based, HEK293 M4/GIRK, BTC-AM (AID 625;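 active = fluorescence slope after compound addition differing from the mean of all tested samples at 99.7% confidence, mostly higher but some lower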;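 also: thallium influx through GIRK channels coupled to M4 in HEK293 cells with BTC-AM dye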). To be noted: at 10 µM, actives lie on both sides. An outline of the steps:
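Material: HEK293 cells with M4 receptor and GIRK channels; Times: cells overnight at 37 °C, BTC-AM loading 1 h, reads 2 min total; Technique: kinetic BTC-AM fluorescence sampled at 1 Hz, 10 s pre-addition baseline; Read-out basis: slope over 15–24 s of trace normalized to starting intensity; Controls: carbachol positive, DMSO negative.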

Assay [8] is described as follows: inhibitors of larval lipid processing in zebrafish, primary screen, whole organism, PED6 fluorescence, gall bladder and intestine (AID 686;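 active = a full or partial loss of lipid-probe fluorescence in the fish gall bladder, intestine or both, judged by eye; inactive = no fluorescence loss, or compound toxic to the fish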;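 also: larvae 5 to 7 days old with five fish per well; signal comes from phospholipase A2 cleavage of quenched PED6 carried via bile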). To be noted: Zebrafish larvae PED6 lipid processing, fluorescence scoring; screened at 20 µM (by protocol). An outline of the steps:
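Incubation: overnight exposure of larvae to compound plus PED6 / Test system: live zebrafish larvae aged 5-7 days, whole organism / Amount: 5 larvae per well / Read-out basis: visual per-well fluorescence inhibition score / Signal: visual fluorescence microscopy scoring of gall bladder, gut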

A short description of assay [9]: inhibitors of Chlamydomonas gravitaxis, primary screen, whole organism, Chlamydomonas reinhardtii, WT vs cilia-less mutant, absorbance, 96-well (AID 463189;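 active = inhibition at or above 50% relative to wild type and mutant plate controls; inactive = inhibition below 50%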;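 also: 0% = wild type cc124 cells in DMSO and 100% = ciliumless bld1 mutant cells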). As to conditions: OD600 absorbance, 2 days, at 10 µM, stronger effect = higher value.
The mark [10] stands for this setting: measured here: cell density z-score.
[11] abbreviates: measured here: nuclear c-Myc green intensity z-score.
Setting [12] is: measured here: nuclear pErk red intensity z-score, stronger effect = higher value.

Activity calls are given as the source filed them.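 The calls were made as follows, unless noted: active = visually confirmed hit in the image check and inhibition above 20%; inconclusive = visually confirmed hit but inhibition not above 20%; inactive = no visual hit in the image check.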

Chain of Voltage-gated potassium channel subunit beta-2 (Rattus norvegicus) (P62483 whole entry, looked up): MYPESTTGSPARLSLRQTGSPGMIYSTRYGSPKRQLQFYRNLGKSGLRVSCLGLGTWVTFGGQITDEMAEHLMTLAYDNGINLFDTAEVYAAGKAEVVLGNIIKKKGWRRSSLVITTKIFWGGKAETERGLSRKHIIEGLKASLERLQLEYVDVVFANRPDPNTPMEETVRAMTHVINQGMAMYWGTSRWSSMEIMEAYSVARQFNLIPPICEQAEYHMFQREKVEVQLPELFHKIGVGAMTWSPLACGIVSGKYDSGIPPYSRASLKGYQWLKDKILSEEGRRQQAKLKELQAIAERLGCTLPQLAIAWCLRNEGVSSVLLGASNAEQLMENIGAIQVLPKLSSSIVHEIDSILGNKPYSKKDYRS
Chain of Dual specificity protein phosphatase 6 (Homo sapiens) (Q16828 whole entry, looked up): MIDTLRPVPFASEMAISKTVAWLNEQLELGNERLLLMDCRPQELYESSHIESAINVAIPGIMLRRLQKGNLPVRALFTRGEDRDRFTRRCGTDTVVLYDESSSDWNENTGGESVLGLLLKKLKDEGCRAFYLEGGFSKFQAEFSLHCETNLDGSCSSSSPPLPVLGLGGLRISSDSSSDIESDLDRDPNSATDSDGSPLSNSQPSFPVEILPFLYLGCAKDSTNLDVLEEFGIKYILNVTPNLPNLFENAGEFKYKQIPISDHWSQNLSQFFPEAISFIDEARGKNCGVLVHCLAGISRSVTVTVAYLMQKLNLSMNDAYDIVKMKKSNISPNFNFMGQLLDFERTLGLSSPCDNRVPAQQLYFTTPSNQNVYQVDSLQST
Chain of Muscarinic acetylcholine receptor M4 (Homo sapiens) (P08173 whole entry, looked up): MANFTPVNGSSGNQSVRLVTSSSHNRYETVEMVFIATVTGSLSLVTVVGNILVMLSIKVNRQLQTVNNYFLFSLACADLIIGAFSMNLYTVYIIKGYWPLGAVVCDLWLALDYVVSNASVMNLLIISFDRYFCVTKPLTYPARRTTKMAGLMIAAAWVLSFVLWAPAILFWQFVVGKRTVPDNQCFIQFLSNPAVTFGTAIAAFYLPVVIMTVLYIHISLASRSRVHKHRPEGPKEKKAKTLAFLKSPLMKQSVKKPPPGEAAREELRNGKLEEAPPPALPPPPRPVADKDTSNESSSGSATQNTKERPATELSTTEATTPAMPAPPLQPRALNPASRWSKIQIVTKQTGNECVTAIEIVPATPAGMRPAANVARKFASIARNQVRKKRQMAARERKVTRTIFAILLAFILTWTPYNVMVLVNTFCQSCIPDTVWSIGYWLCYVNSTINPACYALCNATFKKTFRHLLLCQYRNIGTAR

One may read the inhibition as the change of the read-out against control, counted positive when it falls. Regarding `C/C(=N/n1cnnc1)c1cccnc1`, the cell count in assay [1] turned out to be 541. Also, the inhibition in [1] is 1.3% (inactive); in [2] it was -130% (inactive); in assay [4], 3.42% (inactive); in [9] it was -7.67% (inactive). The same compound yielded a nuclei count in assay [2] of 140%. Moreover, the z-score is 0.514 in assay [3] (setting [10]), -0.833 in [3] (setting [11]) and -1.29 in assay [3] (setting [12]). In addition, the fluorescence slope in assay [5] is -0.448 (inactive); in assay [7], 0.00412 (inactive). Further, the NADPH fluorescence slope in [6] is -0.000104 (inactive). The compound was called inactive in assay [8].
Regarding `O=c1cc(-c2ccco2)nc(-c2cccs2)o1`, the cell count in assay [1] was determined as 667. The inhibition in [1] was 5.6% (inactive); in [2], 7.4% (inactive); in assay [4], 9.91% (inactive); in assay [9], 22.8% (inactive). Also, in [2], the nuclei count came to 99.4%. The z-score in assay [3] (setting [10]) is -0.166; in [3] (setting [11]) it was -0.514; in assay [3] (setting [12]), -0.386. Also, the fluorescence slope was -0.561 (inactive) in assay [5] and 0.0053 (inactive) in [7]. Besides, the NADPH fluorescence slope in assay [6] was -5.3e-05 (inactive). Further, the result in assay [8] was inactive.
Turning to `CCOC(=O)c1c(NC(=O)CN2CCOCC2)sc2c1CC(C)(C)OC2`, in assay [1], the cell count is 525. Moreover, the inhibition is -12.5% (inactive) in assay [1], -92.8% (inactive) in assay [2], 3.49% (inactive) in assay [4] and -12.3% (inactive) in assay [9]. For the same compound, the nuclei count in [2] was found to be 146%. The z-score is 0.295 in [3] (setting [10]), -0.682 in assay [3] (setting [11]) and -0.184 in assay [3] (setting [12]). Also, the fluorescence slope is -0.465 (inactive) in [5] and 0.00443 (inactive) in assay [7]. In addition, the NADPH fluorescence slope in [6] was -4.6e-05 (inactive). Further, the call in assay [8] was inactive.
On to `CS(=O)(=O)c1ccc2nc(NC(NC(=O)c3ccco3)(C(F)(F)F)C(F)(F)F)sc2c1`, for which, in [1], the cell count was 376. The inhibition is -6.2% (inactive) in [1], 9.6% (inactive) in [2], 3.42% (inactive) in [4] and 2.54% (inactive) in assay [9]. The compound further returned a nuclei count in assay [2] of 162%. In addition, the values for the z-score in assay [3] (setting [10]), in [3] (setting [11]) and in assay [3] (setting [12]) were -0.876, 1.31 and 0.831, respectively. Besides, the fluorescence slope in assay [5] is -0.451 (inactive); in [7], 0.00497 (inactive). In addition, the NADPH fluorescence slope in assay [6] is -8.9e-05 (inactive). For the same compound, the outcome in assay [8] was inactive.
For `CNc1oc(-c2ccccc2Cl)nc1C#N`, the cell count in [1] was 368. In addition, the inhibition in assay [1] was 4.3% (inactive); in assay [2], 23.8% (inactive); in [4] it was 3.56% (inactive); in assay [9] it was 19.9% (inactive). Further, the nuclei count in assay [2] amounted to 79.3%. Besides, the z-score in assay [3] (setting [10]) was 0.949; in assay [3] (setting [11]) it was -0.665; in assay [3] (setting [12]), 0.059. Also, the fluorescence slope was -0.594 (inactive) in [5] and 0.00508 (inactive) in assay [7]. The NADPH fluorescence slope in assay [6] is -4.5e-05 (inactive). Further, in assay [8], the outcome was “active; weak signal in gallbladder and intestine”.
Take `CC1(C)C2CCC1(C)C(NC(=O)CCN1CCCCC1)C2` (stereo unspecified): in assay [1], the cell count is 570. For the same compound, the inhibition was -3.7% (inactive) in assay [1], -89.2% (inactive) in [2], 5.95% (inactive) in [4] and 55.5% (active) in [9]. Besides, the nuclei count in assay [2] worked out at 163%. Moreover, the z-score in [3] (setting [10]) turned out to be 0.233; in assay [3] (setting [11]), 1.96; in assay [3] (setting [12]), 0.463. For the same compound, the values for the fluorescence slope in [5] and in assay [7] were -0.4 (inactive) and 0.00508 (inactive), respectively. Further, the NADPH fluorescence slope in [6] is -4.2e-05 (inactive). Also, the outcome in assay [8] was inactive.
Regarding `Clc1ccc(-n2ncc3c(N4CCCC4)ncnc32)cc1`, in assay [1], the cell count is 589. Further, the inhibition was -9.4% (inactive) in assay [1], -131% (inactive) in [2], 7.42% (inactive) in assay [4] and 134% (active) in assay [9]. The compound further came in with a nuclei count in assay [2] of 94.9%. The z-score in assay [3] (setting [10]) was -3.24; in assay [3] (setting [11]), 1.27; in assay [3] (setting [12]), 1.5. The fluorescence slope is -0.411 (inactive) in assay [5] and 0.00915 (inactive) in assay [7]. The NADPH fluorescence slope in assay [6] is -5e-05 (inactive). In [8], the outcome was inactive.
